Several values for one entry are separate records, joined by “and”; a condition that tells them apart may be missing. Identical values can stand only once. A value given as a limit tells only on which side of the number the result lay.

Assay [1] deals with WT Dcs1p. In words: 31P NMR degradation. The class given is biochemical, S. cerevisiae. The gist of the method: (§1)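 Recombinant S. cerevisiae Dcs1p, expressed in E. coli BL21(DE3) codon plus and purified by Ni-NTA, TEV tag cleavage and size exclusion into 25 mM Hepes pH 8.0, 25 mM NaCl made in 100% D2O. 0.5 mM m7GpppG mixed with 50 nM enzyme at 27°C. Successive 31P spectra recorded over several hours, following substrate conversion to m7GMP and GDP.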

Assay [2] has as its target T1, Dcs1p WT (H268N) (Saccharomyces cerevisiae, UniProt Q06151, H268N). Description: Methyl NMR spectra, formation of asymmetric conformation. Also noted: species or system S. cerevisiae.
In assay [3] the target is Dcs1p WT (H268N), full length (Saccharomyces cerevisiae, UniProt Q06151, H268N). Description: ITC. The class given is binding, S. cerevisiae. The essentials: (§2)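 Recombinant yeast Dcs1p carrying H268N, full length or C-terminal domain, purified by Ni-NTA, TEV cleavage and size exclusion. ITC at 25°C: m7GpppG or m7GMP injected into 0.5 mM enzyme solution.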
The target of assay [4] is T1, Dcs1p WT (H268N). In words: NMR titration. On the set-up: species or system S. cerevisiae. Conditions: Kd open site (second binding event), determined using NMR. The gist of the method: (§3)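 Deuterated, Ile/Met methyl-labelled Dcs1p (H268N), 0.25 mM dimer in D2O buffer pH 8.0 at 27°C. Methyl-TROSY spectra recorded during stepwise m7GpppG addition, up to 20 molar equivalents (5 mM). Peak positions and intensities from all titration points fitted simultaneously to a sequential two-site binding model. Kd given as mean ± s.d. from Monte Carlo simulations varying data within their errors.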

Assay [5] addresses T2, Dcs1p K126A (H268N) (Saccharomyces cerevisiae, UniProt Q06151, H268N/K126A). In words: NMR titration. On the set-up: species or system S. cerevisiae. To be noted: Kd open site (second binding event), determined using NMR. The essentials:
as §3

The target in assay [6] is T2, Dcs1p K126A (H268N). Description: ITC. The class given is binding, S. cerevisiae. The gist of the method:
as §2

Assay [7] relates to Dcs1p K126A. Description: 31P NMR degradation. The class given is biochemical, S. cerevisiae. Conditions: high substrate excess.
Assay [8] relates to Dcs1p Y94A. Description: 31P NMR degradation. It is filed as biochemical, S. cerevisiae. To be noted: Y94A enzyme; 31P NMR time series, 14 h. The gist of the method: as §1
Assay [9] addresses T1, Dcs1p WT (H268N). Description: Longitudinal exchange NMR, domain flipping motions. On the set-up: species or system S. cerevisiae. The gist of the method: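 Methyl-TROSY longitudinal exchange spectra recorded with m7GpppG at 1:1, 1:2.5, 1:5 and 1:20 molar ratios. Mixing times 3–1000 ms. Rates fitted from auto- and cross-peak intensities versus mixing time.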
The test system of assay [10] is Dcs1p K126A. In words: Longitudinal exchange NMR, domain flipping motions. Also noted: species or system S. cerevisiae.
Assay [11] deals with DcpS. Conditions: cited from earlier work.

Chain of Dcs1p WT (H268N), full length (Q06151 whole entry H268N, the tested form may be a part): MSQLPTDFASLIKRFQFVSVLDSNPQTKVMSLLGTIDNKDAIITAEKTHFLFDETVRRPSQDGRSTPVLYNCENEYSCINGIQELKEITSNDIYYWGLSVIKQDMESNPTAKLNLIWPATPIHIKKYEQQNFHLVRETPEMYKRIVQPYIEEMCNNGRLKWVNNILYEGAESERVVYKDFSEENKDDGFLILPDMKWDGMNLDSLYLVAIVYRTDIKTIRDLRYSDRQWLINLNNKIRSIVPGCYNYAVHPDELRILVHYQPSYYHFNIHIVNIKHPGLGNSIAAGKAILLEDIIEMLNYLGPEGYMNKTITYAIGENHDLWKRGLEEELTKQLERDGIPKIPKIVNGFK
T1 sequence (Q06151 whole entry H268N, the tested form may be a part): as above
T2 sequence (Q06151 whole entry K126A/H268N): as the sequence (Q06151 whole entry H268N, the tested form may be a part) above, with K126A counted along it

As for `Nc1nc2c(ncn2[C@@H]2O[C@H](COP(=O)(O)OP(=O)(O)OP(=O)(O)OC[C@H]3O[C@@H](n4cnc5c(=O)[nH]c(N)nc54)[C@H](O)[C@@H]3O)[C@@H](O)[C@H]2O)c(=O)[nH]1` [GpppG], the “enzymatic turnover / hydrolysis” value in [1] (WT enzyme, 31P NMR time series, 14 h) is recorded as “did not detect enzymatic turnover”. Besides, in assay [2], the “formation of asymmetric conformation” value is on record as “observed no resonances corresponding to the asymmetric conformation”.
On to `C[n+]1cn([C@@H]2O[C@H](COP(=O)([O-])O)[C@@H](O)[C@H]2O)c2nc(N)[nH]c(=O)c21` [m7GMP, m^7G monophosphate], for which, in assay [3] (Kd (single-step binding, closed binding site), ITC, DcpS H268N), the affinity, expressed as Kd, was 1.1 ± 0.6 µM. In assay [3] (product vs substrate), the “factor weaker interaction with closed binding site than the substrate” value is 4. Further, in assay [3] (using ITC and NMR), the “interaction with the second, open binding site” value is “not able to detect an interaction”. For the same compound, the “formation of asymmetric conformation” value in assay [2] is recorded as “preserves the asymmetric form of the complex”.
`C[n+]1cn([C@@H]2O[C@H](COP(=O)([O-])OP(=O)(O)OP(=O)(O)OC[C@H]3O[C@@H](n4cnc5c(=O)[nH]c(N)nc54)[C@H](O)[C@@H]3O)[C@@H](O)[C@H]2O)c2nc(N)[nH]c(=O)c21` [m7GpppG]: the Kd in assay [4] was found to be 105 µM; in assay [5], 196 µM; in assay [6], 0.24 µM. In addition, the “Turnover rate (kcat)” value was 0.27 s^−1 under high substrate excess in [1] (high substrate excess, 0.5 mM substrate, 50 nM enzyme, 27°C) and 0.48 s^−1 under high substrate excess in assay [7]. Also, the “enzymatic turnover / hydrolysis” value in [8] is “did not detect enzymatic turnover”. In assay [9] (20-fold excess of substrate over dimeric enzyme, inactive H268N), the “domain flipping (exchange) rate” value is 35.4 (± 4.8) s^−1 and 35.4 s^−1. For the same compound, the Flipping rate in assay [9] (low substrate excess) is 8 Hz; in assay [10] (K126A (H268N), under high and low substrate excess), < 1 Hz under high and low substrate excess. Also, in assay [10] (K126A, substrate excess, based on detection limit of the experiment), the domain flipping rate entry is reported as “less than 1 s^−1”.
As for `C[n+]1cn([C@@H]2O[C@H](COP(=O)(O)OP(=O)(O)O)[C@@H](O)[C@H]2O)c2nc(N)[nH]c(=O)c21` [m^7GDP, 7-methylguanosine diphosphate], in assay [11], the hydrolysis entry was “not hydrolysed efficiently”.

The values are drawn from PMC4544744 (Nature chemical biology, 2015).
